An excerpt weighted towards active compounds, which were near 2.4% of everything screened.
NTR1 ag – NTR1 (human) agonism | P30989 | NTR1-U2OS beta-arrestin-GFP spot imaging, agonist mode | activation, % at 20 µM | 330,000 compounds, 0.17% hits;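 active = activation at or above 40% of the spot to cytoplasm intensity ratio, with at least 20 cells analyzed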;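 also: 0% = DMSO without peptide and 100% = 100 nM NTR1 peptide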
MC4R antagonist – human MC4R antagonism in cAMP assay; P32245; MC4R-expressing cells, MTII-stimulated cAMP, LANCE TR-FRET; inhibition, % at 6.5 µM; 360,000 compounds, 0.48% hits; AID 540295;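 active = inhibition above its plate's cutoff, the mean of tested wells on that plate plus 3 SD, cut at about 29% in these data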;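 also: 0% = Melanotan II alone and 100% = Melanotan II plus saturating MCL0020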
Target sequence (P32245 whole entry, looked up): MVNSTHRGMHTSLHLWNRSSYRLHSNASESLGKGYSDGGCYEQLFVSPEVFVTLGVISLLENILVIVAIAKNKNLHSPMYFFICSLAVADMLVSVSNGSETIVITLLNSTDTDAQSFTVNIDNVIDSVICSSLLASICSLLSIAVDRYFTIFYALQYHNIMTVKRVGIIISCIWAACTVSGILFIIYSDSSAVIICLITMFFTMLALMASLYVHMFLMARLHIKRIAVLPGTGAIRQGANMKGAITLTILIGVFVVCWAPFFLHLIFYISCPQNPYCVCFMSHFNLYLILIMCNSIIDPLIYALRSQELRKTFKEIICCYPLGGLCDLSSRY
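Material – human MC4R-expressing U2OS cells · Repeats – no replicates · Detection – TR-FRET with Eu-cAMP and labeled anti-cAMP, 671 nm · Times – compound 30 min, challenge 1 h, detection 1 h · Compound – single nominal compound dose of 6.5 µM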
aDG glyco up – alpha-DG glycosylation activation. Pro5-aDG cells, alpha-DG glycosylation AlphaScreen (IIH6); 0% Pro5, 100% B10-LARGE cell signal. activation, % at 10 µM. 360,000 compounds, 0.22% hits. AID 624168;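 active = activation of at least 8% versus controls, or a plate z-score of at least 8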;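 also: Pro5 are CHO cells carrying HIG-tagged alpha-DG that lacks glycosylation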
TAG inh – triacylglycerol accumulation inhibition; inhibition, % at 12.5 µM; 230,000 compounds, 0.66% hits; H9c2 cells, Nile Red lipid (TAG) fluorescence; cells loaded with 200 µM oleic acid;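 active = pattern-corrected inhibition of lipid staining of at least 50% with the nuclear-stain viability signal not falling by more than 50%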;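 also: 0% = DMSO wells and 100% = triacsin C control wells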
MC4R ag barr – agonists of human melanocortin 4 receptor (MC4R) beta-arrestin | P32245 | U2OS MC4R beta-arrestin complementation, luminescence; percent of melanotan II response, DMSO zero | activation, % at 8.9 µM | 360,000 compounds, 0.98% hits;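 active = activation above a per-plate cutoff, the mean activation of sample wells on that plate plus 3 SD, cut at about 8% in these data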
TbMetRS inhib – blocks T. brucei methionyl-tRNA synthetase activity; purified T. brucei MetRS, ATP depletion, Kinase-Glo luminescence; inhibition, % at 11.9 µM; 360,000 compounds, 0.4% hits;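 active = inhibition above a per-plate cutoff of the control wells' mean inhibition plus 3 SD, cut at about 5.5% in these data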;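 also: 0% = DMSO wells median and 100% = median of wells with control inhibitor compound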
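Test system – parasite MetRS enzyme · Reagent – substrates ATP, L-methionine and bulk Escherichia coli tRNA · Doses – 11.9 µM compound single dose, 0.9% DMSO · Times – 15 min enzyme-compound preincubation, 2 h reaction, 10 min detection, 25 °C · Signal – Kinase-Glo luminescence, ATP depletion format · Controls – DMSO-only wells as low control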
The depositor's hits bear a star; . = not tested or not shown.

SMILES	NTR1 ag	MC4R antagonist	aDG glyco up	TAG inh	MC4R ag barr	TbMetRS inhib
CS(=O)(=O)N1CCC(C(=O)Nc2cccc(C(F)(F)F)c2)CC1	-0.5	-4.9	-0.5	7.9	-1.9	0.0
CCOc1ccc(-c2[nH]ncc2-c2ccc(OC)c(OC)c2)c(O)c1	2.2	-10.5	0.2	.	-0.6	-0.6
Cc1ccccc1OCC(O)CN1CCN(c2ccc(Cl)cc2)CC1 (centres undefined)	2.5	7.5	0.1	.	8.2*	-0.1
CC1=CC(=O)C(C(C)C)=CC1=NC(=O)c1ccc(C)cc1	-0.3	51.4*	0.9	-9.6	0.5	-0.1
Cc1ccc(-c2nn(-c3ccccc3)cc2C=C2SC(=S)N(CCS(=O)(=O)O)C2=O)cc1	.	-6.6	-0.2	24.4	1.5	1.1
CCCCCn1c2c(c(=N)c3ccccc31)CCC2	3.4	5.7	0.1	-6.6	0.0	0.0
COc1ccc(/C=N/NC(=O)CCCOc2ccc(Cl)cc2Cl)cc1[N+](=O)[O-]	11.1	0.3	0.2	-2.1	-0.6	1.3
CC(C)n1cc(NC(=O)c2cc(-c3ccccc3)on2)cn1	-1.4	-15.7	-0.2	50.3*	-0.8	0.5
CC(C)COc1cccc(-c2cc(C(=O)N/N=C/c3ccncc3)c3ccccc3n2)c1	6.5	17.2	0.1	-12.7	9.6*	-0.5
COc1ccc(CN2C(=O)CN(S(C)(=O)=O)CC2(C)C(=O)Nc2c(C)cccc2C)cc1OC (centres undefined)	.	.	0.5	.	.	-0.9
COc1cc(NC(=S)NC(=O)c2ccccc2F)ccc1NC(=O)c1ccco1	-1.2	2.2	-0.2	.	9.1*	0.2
CC(C)Oc1cccc(C(=O)C2CCCN(S(C)(=O)=O)C2)c1 (centres undefined)	1.4	28.5*	1.2	-30.3	0.9	-0.3
CCCNC(=O)C1(C)CCN(C(=O)c2ccc(C)c(F)c2)C1 (centres undefined)	.	1.4	-0.3	-9.6	-1.6	-0.2
O=C1c2ccc3c4c(ccc(c24)C(=O)N1c1cccc(O)c1)C(=O)N(c1cccc(O)c1)C3=O	6.8	-19.6	4.0*	67.9*	-2.2	-0.8
COc1ccc(NC(=O)c2cccc3ccccc23)cc1OC	.	9.7	0.1	-2.9	-1.0	0.3
COC(=O)C1=C(C)N(Cc2ccccc2)C(=NCCc2c[nH]c3ccccc23)N[C@H]1c1cccc(F)c1	10.3	1.0	-0.6	138.4	8.2*	0.0
CCN(CC)c1ccc(N=Cc2ccc([N+](=O)[O-])o2)cc1	2.1	-5.0	-0.7	51.8*	-1.1	-0.1
COCCNC(=O)c1cnn2c1NC(c1ccco1)CC2C(F)(F)F (centres undefined)	-0.4	1.7	-0.1	-4.0	-0.1	-1.2
O=C(Nc1ccc2c(c1)OCO2)c1cc(C2CCCCN2S(=O)(=O)c2cccs2)on1 (centres undefined)	.	0.8	-0.1	-1.7	-0.8	-0.2
COc1cccc(C(=O)C(=O)N2CCN(C(=O)OCc3ccccc3)CC2)c1	.	.	0.1	.	.	-0.2
O=C(/C=C\c1cn(-c2ccccc2)nc1-c1ccc2c(c1)OCCO2)N1CCOCC1	2.8	6.9	-0.3	18.8	8.5*	-1.0
O=C(COc1ccc([N+](=O)[O-])cc1)Nc1cccnc1	1.7	0.3	-0.3	2.0	-1.6	0.1
Cc1ccc(NC(=O)c2ccccc2OCC(=O)c2ccccc2)cc1	6.7	18.4	-0.1	.	8.6*	-0.9
O=C(Nc1cccnc1)c1cc(-c2ccccc2)on1	-2.2	-12.3	-0.2	9.7	-1.7	0.2
C[C@@H](CN1CCC[C@H]1CN1C(N)=NC[C@@H]1Cc1ccccc1)N1C[C@@H](Cc2ccccc2)N(CCc2ccc(Cl)c(Cl)c2)C1=N	-1.2	32.7*	-0.5	-31.3	1.7	-0.4
SMILES	NTR1 ag	MC4R antagonist	aDG glyco up	TAG inh	MC4R ag barr	TbMetRS inhib
COc1ccc(-c2noc(CCC(=O)NCCCN3CCC(Cc4ccccc4)CC3)n2)cc1	-4.1	-0.6	5.5*	37.1	-2.1	-0.1
COc1cccc(N2CCN(C(=O)CN3C(=O)NC(C)(c4ccc5ccccc5c4)C3=O)CC2)c1 (centres undefined)	-0.3	15.1	0.5	-0.5	-2.8	-0.5
Nc1nonc1C(=O)NCCN=Cc1cc(Cc2ccccc2)cc(Br)c1O	31.1	5.1	-0.2	.	9.2*	0.1
CCN1CCN(Cc2ccc(NC(=O)c3ccc(C)c(NC(=O)c4cc(-c5ccc(Br)cc5)n[nH]4)c3)cc2C(F)(F)F)CC1	2.0	3.2	-0.5	65.9*	-0.4	-0.5
COC(=O)C1=C(C(=O)OC)SC2(S1)C(C(=O)OC)=C(C(=O)OC)SC1=C2c2cc(C)ccc2NC1(C)C	6.8	53.3*	1.2	-4.9	-1.4	-0.9
CCOC(=O)c1ccc(NC(=O)CCOc2ccccc2)cc1	0.3	3.6	1.8	8.1	1.1	-0.9
CC(=O)c1cccc(NC(=S)NC(=O)c2ccc(Br)cc2)c1	8.7	8.5	-0.2	.	8.5*	0.1
Cc1ccc2nc(-c3ccc(NC(=O)CCS(=O)(=O)c4ccccc4)cc3)sc2c1	1.7	11.7	1.5	6.5	-1.4	0.0
N#CCC(CNc1ncc(C(F)(F)F)cc1Cl)OC(=O)c1cccc([N+](=O)[O-])c1 (centres undefined)	4.0	-0.7	0.0	.	9.1*	-0.4
Cc1cc2ccccc2nc1SCC(=O)NC1CCCC1	.	10.7	0.7	.	-1.1	0.7
O=C(Nc1ccc(Br)c(C(F)(F)F)c1)c1ccc(C(F)(F)F)cc1	15.6	17.2	0.1	6.7	8.5*	0.5
O=C(CSc1nnnn1C1CC2CCC1C2)Nc1ccnc2ccccc12 (centres undefined)	2.4	-2.7	7.4*	-144.5	-1.8	-1.3
CC(C)CC1C(=O)N(Cc2cn(CC3CCCCC3)nn2)CCS(=O)(=O)N1Cc1ccc(-c2ccncc2)cc1 (centres undefined)	.	3.5	1.5	-2.7	0.5	-1.4
CC[C@@H](NC(=O)[C@@H](Cc1ccccc1)NC(=O)CC[C@H]1O[C@@H](n2ccc(=O)[nH]c2=O)[C@H](O)[C@@H]1O)c1ccccc1	.	.	-0.1	.	.	-0.8
CCCCOc1ccc(C(=O)N/C(=C\c2cccc([N+](=O)[O-])c2)C(=O)OCCC)cc1	2.9	16.2	-0.4	8.3	8.8*	-0.4
O=[N+]([O-])c1cc(C(F)(F)F)ccc1NCCCCNS(=O)(=O)c1ccc(Cl)cc1	19.6	1.8	3.8	.	2.1	-0.8
COc1ccc(NC(=O)CCC(=O)Nc2cc(OC)c(NC(=O)c3cccs3)cc2OC)cc1	1.4	1.9	0.0	.	0.8	-0.8
COc1cc(NC(=O)CN2CCC(Cc3ccccc3)CC2)c(C)cc1[N+](=O)[O-]	1.3	3.2	0.2	.	9.5*	-0.6
OC(COc1ccc2cc(Br)ccc2c1)CN1CCCC1 (centres undefined)	-0.1	6.7	4.7*	.	1.9	0.5
O=C(CSc1ccccn1)Nc1cccc(NC(=O)CSc2ccccn2)n1	-1.0	-1.1	-0.3	.	9.1*	-0.6
O=C(Nc1ccc(Cl)cc1)[C@@H]1[C@@H]2C(=O)N(c3ccc4ccccc4c3)C(=O)[C@@H]2[C@H]2C=CC=NN21	1.6	11.5	-0.1	-21.4	0.4	-0.7
Cc1ccc(-n2cc(CNCCc3ncc(C)[nH]3)c(-c3ccc(F)cc3)n2)cc1	3.0	-6.3	11.4*	20.5	2.8	-0.4
